Source: PubChem
The list is not random: actives were taken first. Their share in the collection is about 3.5%.
rRNA inh HTS: reduced GFP signal of wild-type E. coli, primary screen, bacterial rRNA inhibitor project, GFP/RFP fluorescence, OD600, single point | E. coli WT GFP vs humanized-ribosome RFP mutants, 24 h; active compounds read low; DMSO median 0, no signal -100 | GFP signal change (wild-type ribosome), % (no concentration beside the values) | 1.6% of 350,000 active;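 active = significant combined selectivity score with lowered wild-type GFP, culture density cut under 30%, mutant RFP and density less affected; inactive = any of these conditions unmet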
PGC1a acetyl inh: inhibitors of PGC1a acetylation signal, primary screen, cell-based, U2OS, AlphaScreen, inhibitor mode; AlphaScreen anti-acetyl-lysine; with virally co-expressed GCN5 acetyltransferase; inhibition, % at 15.6 µM; 0.17% of 350,000 active;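 active = every replicate shows inhibition of at least 40%; inconclusive = mean inhibition at least 40% but some replicate below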
Env fusion inh: inhibitors of HIV-1 Env-driven cell-cell fusion, primary screen, HeLa-JRFL effector, CEM21 target cells, luciferase; inhibition, % at 12.3 µM; AID 651610, 2012; 1.1% of 360,000 active;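 active = mean replicate inhibition score of at least 50 and every replicate individually at or above 50; inconclusive = only one of the two criteria met; inactive = mean below 50 and not all replicates reaching 50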
FN deposit inh: inhibitors of fibronectin matrix deposition, primary screen, AH1F cells, Alexa488-fibronectin fluorescence, plate reader; 0.086% of 350,000 active; AH1F fibroblasts, overnight; inhibition, % at 12.6 µM;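 active = mean inhibition across replicates of 30% or more, regardless of how many single replicates reach that level; inconclusive = mean under 30% yet at least half of replicates reach 30%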
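Material: AH1F fibroblasts assembling fluorescent fibronectin matrix; amount: 10000 AH1F cells/well; medium: DMEM, 2% serum; reagent: Alexa488-fibronectin, 24 nM final in well; dosing: single compound dose, delivered by pin transfer; incubation: 1 h adhesion, overnight exposure; detection: fluorescence after three HBSS washes, excitation 485 nm, emission 525 nm; measure: fibronectin deposition inhibition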
DENV2 CPE rescue: inhibitors of DENV2 cytopathic effect, primary screen, cell-based, plate reader, single concentration; AID 651640, 2012; DENV2-infected cells, cytopathic effect rescue; CPE inhibition, % at 9.99 µM; 1.7% of 350,000 active; in the data active = CPE inhibition above about 20%, passing the limit was not always enough; inconclusive = no clear call, values can overlap the other calls; tested in BHK-21 cells
PglD DTNB: C. jejuni PglD acetyltransferase inhibitors, primary screen, biochemical, DTNB colorimetric, single point. purified PglD enzyme, DTNB colorimetric CoA detection. inhibition, % at 12.5 µM. 0.098% of 360,000 active. AID 602405, 2012; in the data active = inhibition above about 16%, passing the limit was not always enough; inconclusive = no clear call, values can overlap the other calls
Numbers stand for hits; . = inactive; ? = inconclusive; / = no result given; [ ] = dose if it differs, or a comment.

SMILES	rRNA inh HTS	PGC1a acetyl inh	Env fusion inh	FN deposit inh	DENV2 CPE rescue	PglD DTNB
Cc1ccc(S(=O)(=O)N(C)C[C@@H]2Oc3ncc(/C=C/c4ccccc4)cc3C(=O)N([C@H](C)CO)C[C@@H]2C)cc1	.	.	74.9[16.7 µM]	/	23.5	.
Cc1ccc(S(=O)(=O)N2C[C@@H](O)COC[C@@H]3O[C@H](CC(=O)N[C@H]4CCN(Cc5ccccc5)C4)CC[C@H]32)cc1	.	.	/	.	.	.
C[C@@H]1CN([C@@H](C)CO)C(=O)c2cc(NS(=O)(=O)c3ccccc3)ccc2O[C@@H]1CN(C)C(=O)Nc1ccc2c(c1)OCO2	.	.	.	.	49.1	.
Cc1cccc(C)c1NC(=O)C1c2ccccc2OCC(=O)N1Cc1ccc2c(c1)OCO2 (centres undefined)	-22	/	.	.	.	/
O=C(C[C@H]1C[C@H]2c3cc(NC(=O)CC4CC4)ccc3O[C@H]2[C@H](CO)O1)NCCN1CCCCC1	.	.	.	.	.	.
O=C(C[C@@H]1CC[C@@H]2[C@H](COC[C@@H](O)CN2Cc2ccccc2)O1)NCc1ccccc1Cl	.	.	/	.	33	.
CCN(C[C@@H]1[C@@H](c2ccccc2)[C@@H](CO)N1S(C)(=O)=O)C(=O)C1CC1	.	.	/	/	.	.
Cc1ccc(NC(=O)c2ccc(Cl)c(S(=O)(=O)N3CCCCCC3)c2)nc1	.	.	61	.	.	/
C[C@@H]1CN([C@@H](C)CO)C(=O)Cc2cc(N(C)C)ccc2O[C@@H]1CN(C)C(=O)Nc1ccccc1	.	.	.	/	.	.
CC1(Cc2cc(Cl)ccc2C(F)(F)F)C(=O)Nc2ccc(S(=O)(=O)NC3CCCCC3)cc21 (centres undefined)	.	.	.	.	.	.
COC(=O)C1=C(C)N(Cc2cccc(C(F)(F)F)c2)C(=NCc2cccc(C(F)(F)F)c2)NC1c1ccc(Cl)cc1 (centres undefined)	.	/	?	.	?	/
CN1/C(=C\C(=O)c2cccnc2)Sc2ccccc21	.	.	.	/	.	/
CC(C)(C)OC(=O)N(CCc1ccccc1)Cc1cccc(OCc2cccc(NC(=O)c3ccccc3)c2)c1	.	.	66	.	.	.
CCOc1ccccc1N	.	.	/	/	23.2	.
O=C1O[C@@H](Cc2ccccc2)[C@H]2[C@@H]3C=CCCC=C3CN2C12CCCC2	/	.	.	/	32.9	/
O=[N+]([O-])c1ccc(O)c(/C=N/Nc2ccc(Cl)nn2)c1	/	/	82	/	/	.
COC(=O)C[C@@H]1C[C@H]2c3cc(NC(=O)c4ccc5c(c4)OCO5)ccc3O[C@H]2[C@H](CO)O1	.	.	.	.	.	.
Brc1ccc2[nH]c3c(c2c1)CCC3	-16	.	.	.	.	.
CS(=O)(=O)Nc1ccccc1C(=O)OCC(=O)N1CCC(c2ccccc2)=N1	-32	/	/	.	.	.
Cc1cc(C(c2ccc(O)cc2)c2cc(C)c(O)cc2C)c(C)cc1O	-37.4	.	.	.	.	.
Oc1ccc(C[C@H]2CN([C@@H](Cc3ccccc3)CN3CCCC3CN3C(=S)NC[C@@H]3Cc3ccccc3)C(=S)N2CC2CCCCC2)cc1 (some centres undefined)	.	/	.	.	.	/
O=C(O)c1cc(=O)c2c(OCC(O)COc3cccc4oc(C(=O)O)cc(=O)c34)cccc2o1	/	.	.	.	26	.
CCCC#Cc1ccc2c(c1)O[C@H](CN(C)C(=O)COC)[C@H](C)CN([C@@H](C)CO)S2(=O)=O	.	.	.	.	.	.
O=C(CCc1nc2ccccc2s1)N1CCN(S(=O)(=O)c2cccs2)CC1	/	.	.	.	/	.
O=C(Nc1ccc(Cl)c(Cl)c1)Nc1ccc(N2CCCC2)c(S(=O)(=O)Nc2ccccc2Cl)c1	/	/	81	.	/	/
SMILES	rRNA inh HTS	PGC1a acetyl inh	Env fusion inh	FN deposit inh	DENV2 CPE rescue	PglD DTNB
CC(C)CCCN1CCN=C1Nc1ccccc1	.	/	.	.	27	.
C[C@H]1CN([C@@H](C)CO)C(=O)Cc2cc(NC(=O)Cn3cnnn3)ccc2O[C@H]1CN(C)Cc1ccc(Cl)c(Cl)c1	.	.	/	.	.	.
C[C@H]1CN([C@@H](C)CO)C(=O)c2cccc(NC(=O)C3CC3)c2O[C@@H]1CN(C)C	.	.	.	/	23.3	.
O=C(C[C@H]1CC[C@H]2[C@@H](COC[C@H](O)CN2Cc2ccccc2)O1)NCc1ccccc1Cl	.	.	/	.	.	.
Cc1noc(C)c1CSCC(=O)Nc1nc2ccccc2s1	-22.9	/	.	.	.	.
O=C1CCCC2=C1C(c1cccs1)Nc1ccccc1N2 (centres undefined)	/	/	86.7	.	/	/
CC1(C(=O)NS(=O)(=O)c2ccccc2Cl)CCN1C(=O)c1ccco1 (centres undefined)	.	.	.	.	22	.
CCCO/N=C1/C(=O)N(c2ccccc2)c2ccccc21	-38	/	.	.	.	/
Cc1ccc(/C=N/N2CCN(Cc3ccc(C)cc3)CC2)cc1	.	.	.	.	.	.
COc1ccccc1NC(=O)Nc1sccc1-c1nc2ccccc2s1	.	.	.	.	.	.
Cc1ccc(COc2cccc3c2CCN(Cc2ccc(F)cc2)C3=O)cc1	/	/	.	/	/	/
Cc1ccc(S(=O)(=O)N/N=C\c2cn(CC(N)=O)c3ccccc23)cc1C	-22.8	/	.	.	.	.
CC1=C(C#N)C(=O)NC(=O)/C1=C\c1ccc(-c2cc(C)c(C)cc2[N+](=O)[O-])o1	-34	.	.	/	.	.
CC(Sc1nc2ncc(Cl)cc2[nH]1)C(=O)Nc1ccc(C(N)=O)cc1 (centres undefined)	.	.	.	/	117.6	.
COc1cc(C)ccc1OCc1cc(C(=O)N2CCCCCC2)no1	-26.1	.	.	.	.	.
Clc1ccc(-c2cnc3n2CCC3)cc1	/	.	.	.	/	.
Cn1c(CO)cnc1SCC(=O)c1ccc(F)cc1	.	.	.	.	.	.
CO[C@H]1CN(C)C(=O)c2ccc(NC(=O)C3CC3)cc2OC[C@H](C)N(C(=O)CN2CCOCC2)C[C@H]1C	.	.	/	.	.	.
CCOC(=O)C1=C(C)N(CCCC(=O)O)C(=O)NC1c1ccc([N+](=O)[O-])cc1 (centres undefined)	.	/	.	.	102	.
Cc1ccc(S(=O)(=O)N[C@@H]2CC[C@@H](CCNC(=O)C3CCOCC3)O[C@H]2CO)cc1	.	.	.	.	21	.
